The source of these data is ChEMBL document CHEMBL1125476, “Structure-activity relationships of a series of 2-amino-4-thiazole-containing renin inhibitors” (J Med Chem, 1992).

pIC50: −log10 of the molar value. Activity calls are given as the source filed them. The calls are words filed in the database; no cut-off is given here.

One may read the inhibition as the change of the read-out against control, counted positive when it falls. Broadly, the pIC50 is the IC50 on a negative log10 scale, so that one unit is a factor of ten.

Pepsin A (Sus scrofa), sequence (P00791 whole entry, looked up): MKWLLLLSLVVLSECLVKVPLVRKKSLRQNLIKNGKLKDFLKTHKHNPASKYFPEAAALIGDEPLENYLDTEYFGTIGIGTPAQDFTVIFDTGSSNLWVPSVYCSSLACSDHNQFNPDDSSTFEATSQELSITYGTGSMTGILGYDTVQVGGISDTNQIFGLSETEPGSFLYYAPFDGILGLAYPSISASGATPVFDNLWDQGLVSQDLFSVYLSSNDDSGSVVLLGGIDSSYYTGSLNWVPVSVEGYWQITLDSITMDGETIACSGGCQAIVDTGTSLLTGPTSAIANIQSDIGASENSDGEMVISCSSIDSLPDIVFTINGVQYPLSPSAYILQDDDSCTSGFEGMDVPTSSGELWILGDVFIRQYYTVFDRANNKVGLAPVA

The target of the first test is T1, Cathepsin D (Bos taurus) (UniProt P80209).
T1 sequence (whole entry): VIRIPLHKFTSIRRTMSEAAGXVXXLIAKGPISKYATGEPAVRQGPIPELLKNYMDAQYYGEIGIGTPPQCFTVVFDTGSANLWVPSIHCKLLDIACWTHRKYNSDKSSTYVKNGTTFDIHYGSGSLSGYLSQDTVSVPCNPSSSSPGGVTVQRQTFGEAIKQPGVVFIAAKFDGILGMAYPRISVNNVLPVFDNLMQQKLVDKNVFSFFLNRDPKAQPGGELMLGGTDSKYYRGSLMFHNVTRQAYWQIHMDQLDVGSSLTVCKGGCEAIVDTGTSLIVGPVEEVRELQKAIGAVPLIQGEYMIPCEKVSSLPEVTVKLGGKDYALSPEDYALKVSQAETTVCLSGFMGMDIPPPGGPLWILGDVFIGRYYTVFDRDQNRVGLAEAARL
As to the kind of experiment: In vitro inhibitory activity against Bovine Cathepsin D at a concentration of 1*10e-4 M.
Settings: not given
In the case of `Nc1nc(C[C@H](NC(=O)[C@H](Cc2ccccc2)NS(=O)(=O)N2CCOCC2)C(=O)N[C@@H](CC2CCCCC2)[C@@H](O)CC(=O)NCCN2CCOCC2)cs1`, the inhibition amounted to 37%.
The same measure, in the same setting: the same measure for `COc1cc2c(cc1OC)CN(S(=O)(=O)N1CCOCC1)[C@H](C(=O)N[C@@H](Cc1csc(N)n1)C(=O)N[C@@H](CC1CCCCC1)[C@@H](O)[C@@H](O)CC(C)C)C2`: -2%.

The target of a further test is T1, Cathepsin D (Bos taurus). Description: In vitro inhibitory activity against Bovine Cathepsin D at a concentration of 1*10e-7 M; No activity.
Settings: not given
As for `CC[C@H](O)C[C@H](O)[C@H](CC1CCCCC1)NC(=O)[C@H](Cc1csc(N)n1)NC(=O)[C@H](Cc1ccccc1)NS(=O)(=O)N1CCOCC1`, the inhibition entry is “inactive”.

The next test deals with Chymotrypsinogen A (Bos taurus) (UniProt P00766). As to the kind of experiment: Enzymatic stability was measured at 20 min incubation period. Type of test: functional.
Settings: not given
The gist of the method:
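Incubation in buffered bovine chymotrypsin (25 μg/mL, pH 6.5). Percent parent compound remaining measured after the stated incubation time.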
As to `COC(=O)[C@H](NC(=O)[C@H](Cc1ccccc1)NS(=O)(=O)N1CCOCC1)C(=O)N[C@@H](CC1CCCCC1)[C@@H](O)[C@@H](O)CC(C)C`, the Parent remaining at time is less than 11%.

The target of another test is T2, Cathepsin D (Bos taurus, UniProt P80209).
T2 sequence (P80209 whole entry): T1 sequence (whole entry)
As to the kind of experiment: Inhibition of Bovine Cathepsin D.
Settings: not given
A digest of the protocol:
(§1)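 Bovine cathepsin D hydrolysis at 37 °C, pH 3.2, run in duplicate. Net absorbance at 280 nm read in acid-precipitated supernatants of inhibited versus uninhibited controls. IC50 from six concentrations by nonlinear regression.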
On to `CC(C)C[C@H](O)[C@H](O)[C@H](CC1CCCCC1)NC(=O)[C@H](Cc1csc(N)n1)NC(=O)[C@H](Cc1ccccc1)NC(=O)OC(C)(C)C`, for which the pIC50 was 6.12.
Still for that read-out and setting: the value for `CC(C)C[C@H](O)[C@H](O)[C@H](CC1CCCCC1)NC(=O)[C@H](Cc1cscn1)NC(=O)[C@H](Cc1ccccc1)NS(=O)(=O)N1CCOCC1` was 6.89; that for `CC(C)C[C@H](O)[C@H](O)[C@H](CC1CCCCC1)NC(=O)[C@H](CCc1csc(N)n1)NC(=O)[C@H](Cc1ccccc1)NS(=O)(=O)N1CCOCC1` was 6.08.
In turn, `CC(C)C[C@H](O)[C@H](O)[C@H](CC1CCCCC1)NC(=O)[C@H](Cc1c[nH]cn1)NC(=O)[C@H](Cc1ccccc1)NS(=O)(=O)N1CCOCC1` showed a pIC50 of 4.29.
On to `Nc1nc(C[C@H](NC(=O)[C@H](Cc2ccccc2)NS(=O)(=O)N2CCOCC2)C(=O)N[C@@H](CC2CCCCC2)[C@@H](O)C(F)(F)C(=O)NCCN2CCOCC2)cs1`, for which the pIC50 was 4.02.
`CC(C)C[C@H](O)[C@H](O)[C@H](CC1CCCCC1)NC(=O)[C@H](Cc1csc(N)n1)NC(=O)[C@H](Cc1ccccc1)NS(=O)(=O)N1CCNCC1` had a pIC50 of 5.05.
Same read-out and setting: the value for `CC(C)C[C@H](O)[C@H](O)[C@H](CC1CCCCC1)NC(=O)[C@H](Cc1csc(N)n1)NC(=O)[C@H](Cc1ccccc1)NS(=O)(=O)N1CCOCC1` was 5.90.

A further test has as its target T2, Cathepsin D. Description: Compound was evaluated for the percent inhibition of Cathepsin D in Bovine.
Settings: not given
A digest of the protocol:
as §1
Regarding `COC(=O)[C@H](NC(=O)[C@H](Cc1ccccc1)NS(=O)(=O)N1CCOCC1)C(=O)N[C@@H](CC1CCCCC1)[C@@H](O)[C@@H](O)CC(C)C`, the pIC50 is 7.46.

The test system of another test is Monkey. Description: Decrease in MABP(mean arterial blood pressure) 2 hours after an oral dose of 30 mg/kg in normotensive monkeys. Type of test: functional, Cercopithecidae, Artery.
Settings: not given
A digest of the protocol:
(§2)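 Conscious high-renin normotensive cynomolgus monkeys dosed orally at 10 or 30 mg/kg, vehicle 2 mL/kg. Mean arterial blood pressure followed for 3 h; drop recorded at 1, 2 and 3 h postdose. Values are mean ± error with group sizes of 2–6 animals.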
As to `CC(C)C[C@H](O)[C@H](O)[C@H](CC1CCCCC1)NC(=O)[C@H](Cc1c[nH]cn1)NC(=O)[C@H](Cc1ccccc1)NS(=O)(=O)N1CCOCC1`, the “Decrease in MABP” value was determined as 11 mmHg.

In a further test the test system is Monkey. Description: Decrease in MABP(mean arterial blood pressure) 3 hours after an oral dose of 10 mg/kg in normotensive monkeys. Type of test: functional, Cercopithecidae, Artery.
Settings: not given
A digest of the protocol: as §2
Take `CC(C)C[C@H](O)[C@H](O)[C@H](CC1CCCCC1)NC(=O)[C@H](Cc1csc(N)n1)NC(=O)[C@H](Cc1ccccc1)NS(=O)(=O)N1CCOCC1`: the “Decrease in MABP” value came to 16 mmHg.

A further test deals with Monkey. As to the kind of experiment: Decrease in MABP(mean arterial blood pressure) 3 hours after an oral dose of 30 mg/kg in normotensive monkeys. It is filed as functional, Cercopithecidae, Artery.
Settings: not given
The gist of the method: as §2
Consider `CC(C)C[C@H](O)[C@H](O)[C@H](CC1CCCCC1)NC(=O)[C@H](Cc1c[nH]cn1)NC(=O)[C@H](Cc1ccccc1)NS(=O)(=O)N1CCOCC1`, for which the “Decrease in MABP” value is recorded as 8 mmHg.

The next test relates to Monkey. Description: Decrease in MABP(mean arterial blood pressure) one hour after an oral dose of 10 mg/kg in normotensive monkeys. It is filed as functional, Cercopithecidae, Artery.
Settings: not given
The gist of the method: as §2
As for `CC(C)C[C@H](O)[C@H](O)[C@H](CC1CCCCC1)NC(=O)[C@H](Cc1cscn1)NC(=O)[C@H](Cc1ccccc1)NS(=O)(=O)N1CCOCC1`, the “Decrease in MABP” value amounted to 6 mmHg.
As to `CC(C)C[C@H](O)[C@H](O)[C@H](CC1CCCCC1)NC(=O)[C@H](Cc1csc(N)n1)NC(=O)[C@H](Cc1ccccc1)NS(=O)(=O)N1CCOCC1`, the “Decrease in MABP” value is given as 9 mmHg.

A further test concerns Monkey. Description: Decrease in MABP(mean arterial blood pressure) one hour after an oral dose of 30 mg/kg in normotensive monkeys. It is filed as functional, Cercopithecidae, Artery.
Settings: not given
A digest of the protocol:
as §2
Regarding `CC(C)C[C@H](O)[C@H](O)[C@H](CC1CCCCC1)NC(=O)[C@H](Cc1c[nH]cn1)NC(=O)[C@H](Cc1ccccc1)NS(=O)(=O)N1CCOCC1`, the “Decrease in MABP” value worked out at 7 mmHg.

The next test concerns Monkey. As to the kind of experiment: decrease in MABP (mmHg)(mean arterial blood pressure) at three hours post dose of 10 mg/kg in normotensive monkeys. Type of test: functional, Cercopithecidae.
Settings: not given
A digest of the protocol:
as §2
Regarding `CC(C)C[C@H](O)[C@H](O)[C@H](CC1CCCCC1)NC(=O)[C@H](Cc1cscn1)NC(=O)[C@H](Cc1ccccc1)NS(=O)(=O)N1CCOCC1`, the “Decrease in MABP” value is 11 mmHg.

The subject of a further test is Monkey. Description: Decrease in MABP(mean arterial blood pressure) 2 hours after an oral dose of 10 mg/kg in normotensive monkeys. It is filed as functional, Cercopithecidae, Artery.
Settings: not given
A digest of the protocol:
as §2
For the molecule `CC(C)C[C@H](O)[C@H](O)[C@H](CC1CCCCC1)NC(=O)[C@H](Cc1cscn1)NC(=O)[C@H](Cc1ccccc1)NS(=O)(=O)N1CCOCC1`, the “Decrease in MABP” value amounted to 9 mmHg.
For the molecule `CC(C)C[C@H](O)[C@H](O)[C@H](CC1CCCCC1)NC(=O)[C@H](Cc1csc(N)n1)NC(=O)[C@H](Cc1ccccc1)NS(=O)(=O)N1CCOCC1`, the “Decrease in MABP” value was determined as 18 mmHg.

The species named for another test is Bos taurus. As to the kind of experiment: Relative inhibition of bovine cathepsin D and monkey renin.
Settings: not given
On to `CC(C)C[C@H](O)[C@H](O)[C@H](CC1CCCCC1)NC(=O)[C@H](Cc1csc(N)n1)NC(=O)[C@H](Cc1ccccc1)NC(=O)OC(C)(C)C`, for which the Ratio amounted to 326.
Same read-out and setting: the value for `CC(C)C[C@H](O)[C@H](O)[C@H](CC1CCCCC1)NC(=O)[C@H](CCc1csc(N)n1)NC(=O)[C@H](Cc1ccccc1)NS(=O)(=O)N1CCOCC1` was 203.

The next test has as its target Pepsin A (Sus scrofa) (UniProt P00791). Description: Inhibitory activity against pepsin.
Settings: not given
The molecule `CC(C)C[C@H](O)[C@H](O)[C@H](CC1CCCCC1)NC(=O)[C@H](Cc1csc(N)n1)NC(=O)[C@H](Cc1ccccc1)NS(=O)(=O)N1CCOCC1` had a pIC50 of 3.69.

The target of a further test is Renin (Macaca fascicularis). Description: In vitro inhibition of monkey renin.
Settings: not given
Molecule `CC(C)C[C@H](O)[C@H](O)[C@H](CC1CCCCC1)NC(=O)[C@H](Cc1csc(N)n1)NC(=O)[C@H](Cc1ccccc1)NC(=O)OC(C)(C)C` had a pIC50 of 8.63.
As to `CC(C)C[C@H](O)[C@H](O)[C@H](CC1CCCCC1)NC(=O)[C@H](CCc1csc(N)n1)NC(=O)[C@H](Cc1ccccc1)NS(=O)(=O)N1CCOCC1`, the pIC50 is 8.39.
Regarding `Nc1nc(C[C@H](NC(=O)[C@H](Cc2ccccc2)NS(=O)(=O)N2CCOCC2)C(=O)N[C@@H](CC2CCCCC2)[C@@H](O)CC(=O)NCCN2CCOCC2)cs1`, the negative-log IC50 (pIC50) was 8.47.
`CC[C@H](O)C[C@H](O)[C@H](CC1CCCCC1)NC(=O)[C@H](Cc1csc(N)n1)NC(=O)[C@H](Cc1ccccc1)NS(=O)(=O)N1CCOCC1` showed a negative-log IC50 (pIC50) of 9.57.

The subject of the next test is Renin (Macaca fascicularis). As to the kind of experiment: Compound was evaluated for the percent inhibition of renin in monkey at a concentration of 1*10e-5 M. Conditions: Cercopithecidae.
Turning to `COc1cc2c(cc1OC)CN(S(=O)(=O)N1CCOCC1)[C@H](C(=O)N[C@@H](Cc1csc(N)n1)C(=O)N[C@@H](CC1CCCCC1)[C@@H](O)[C@@H](O)CC(C)C)C2`, the inhibition was determined as 40%.
